Experimental findings from ChEMBL document CHEMBL2424598, “Identification and optimization of pteridinone Toll-like receptor 7 (TLR7) agonists for the oral treatment of viral hepatitis” (J Med Chem, 2013) are described below.

Where only a bound is given, the exact number is not on record here.

The target of series [1] is T1, Toll-like receptor 7 (Homo sapiens) (UniProt Q9NYK1).
T1 sequence (whole entry): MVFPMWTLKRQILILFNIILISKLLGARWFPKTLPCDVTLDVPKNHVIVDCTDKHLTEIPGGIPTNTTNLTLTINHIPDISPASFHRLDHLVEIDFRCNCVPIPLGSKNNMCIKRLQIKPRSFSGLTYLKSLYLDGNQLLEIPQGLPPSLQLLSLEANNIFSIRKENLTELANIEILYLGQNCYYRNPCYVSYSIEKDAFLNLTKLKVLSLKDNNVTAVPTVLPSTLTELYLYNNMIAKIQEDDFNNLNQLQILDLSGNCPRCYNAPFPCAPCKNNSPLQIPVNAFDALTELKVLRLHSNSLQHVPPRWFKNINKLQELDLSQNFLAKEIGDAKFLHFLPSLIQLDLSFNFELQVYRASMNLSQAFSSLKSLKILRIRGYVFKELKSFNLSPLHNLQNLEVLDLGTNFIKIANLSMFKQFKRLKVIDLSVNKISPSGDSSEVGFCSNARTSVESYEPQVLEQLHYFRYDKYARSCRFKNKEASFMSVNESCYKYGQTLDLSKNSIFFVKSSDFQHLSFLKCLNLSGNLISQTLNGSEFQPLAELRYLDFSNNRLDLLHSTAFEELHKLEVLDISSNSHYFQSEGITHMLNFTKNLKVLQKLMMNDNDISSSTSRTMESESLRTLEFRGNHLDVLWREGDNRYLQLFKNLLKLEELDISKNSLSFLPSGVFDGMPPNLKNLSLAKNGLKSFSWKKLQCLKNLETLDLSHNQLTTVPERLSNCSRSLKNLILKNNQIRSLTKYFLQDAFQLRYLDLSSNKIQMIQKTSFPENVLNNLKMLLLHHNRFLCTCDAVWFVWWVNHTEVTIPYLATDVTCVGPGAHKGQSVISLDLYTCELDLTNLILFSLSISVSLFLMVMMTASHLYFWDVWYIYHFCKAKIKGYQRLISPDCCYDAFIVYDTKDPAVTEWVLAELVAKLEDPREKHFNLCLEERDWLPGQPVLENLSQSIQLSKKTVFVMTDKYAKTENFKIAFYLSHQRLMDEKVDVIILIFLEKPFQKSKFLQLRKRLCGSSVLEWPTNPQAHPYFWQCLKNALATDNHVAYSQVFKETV
Description: Agonist activity at TLR7-mediated IFNalpha production in human PBMC assessed as minimum concentration of compound necessary to generate >3 fold of cytokine levels relative to control. An outline of the steps:
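Cryopreserved PBMCs from leukapheresis of a single healthy human donor, chosen as a consistent, robust responder to TLR7 agonist stimulation. Cells were incubated with compound for 24 h over an eight-point concentration range. Secreted IFN-α was measured to build dose-response curves. MEC was taken as the lowest concentration giving cytokine levels ≥3-fold over untreated control cultures.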

For a further series, the species on record is Homo sapiens. Description: Selectivity ratio of MEC for TLR8-mediated TNFalpha production in human PBMC to MEC for TLR7-mediated IFNalpha production in human PBMC. An outline of the steps:
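Cryopreserved human PBMCs came from leukapheresis of a single healthy donor selected as a consistent responder. Cells were incubated with compound for 24 h over an eight-point concentration range, and cytokine release was measured. MEC is the lowest concentration giving cytokine levels at least 3-fold above untreated cultures, determined per cytokine.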

Series [2] can be described thus: Lipophilicity, log D of the compound. The format is physicochemical. The following applies: octanol/water.

Take `COCCNc1nc(N)c2c(n1)N(Cc1cccc(CN3CCCC3)c1)CC(=O)N2`: the MEC in series [1] worked out at 1000 nM. The Ratio in the series filed under Homo sapiens is 10.

With `CCCCOc1nc(N)c2c(n1)N(Cc1ccc(CN3CCCC3)cc1)CC(=O)N2`, in series [1], the MEC is 1 nM. Further, in the series listed under Homo sapiens, the Ratio was 10.

As for `CCC[C@H](C)Oc1nc(N)c2c(n1)N(Cc1cccc(CN3CCCC3)c1)CC(=O)N2`, in series [1], the MEC amounted to 3 nM. Also, in the series filed under Homo sapiens, the Ratio was 33.

With `COCCOc1cc2c(c(N)n1)NC(=O)CN2Cc1ccc(CN2CCCC2)cc1`, the MEC in series [1] turned out to be 0.32 nM. In addition, the Ratio in the series listed under Homo sapiens was 10.

With `CCCCOc1nc(N)c2c(n1)N(C)C(Cc1cccc(CN3CCCC3)c1)C(=O)N2` (configuration not stated), the MEC in series [1] was 320 nM. For the same compound, the Ratio in the series filed under Homo sapiens was 30.

As for `CCCCOc1nc(N)c2c(n1)N(Cc1cccc(CN3CCOCC3)c1)CC(=O)N2`, in series [1], the MEC worked out at 300 nM. For the same compound, the Ratio in the series filed under Homo sapiens worked out at 3.3.

Turning to `CCCCOc1nc(N)c2c(n1)N(Cc1ccc3c(c1)CN(C(C)C)CC3)CC(=O)N2`, the MEC in series [1] worked out at 3 nM. Further, the Ratio in the series filed under Homo sapiens was 3.

With `CCCCOc1cc2c(c(N)n1)NC(=O)CN2Cc1cccc(CN2CCCC2)c1`, the MEC in series [1] stood at 300 nM. For the same compound, in the series filed under Homo sapiens, the Ratio was 10.

As for `CCCCCOc1nc(N)c2c(n1)N(Cc1cccc(CN3CCCC3)c1)CC(=O)N2`, in series [1], the MEC was 100 nM. Also, the Ratio in the series listed under Homo sapiens is 100.

In the case of `CCCCOc1nc(N)c2c(n1)N(Cc1ccc(-c3ccc(CN4CCCC4)cc3)cc1)CC(=O)N2`, the MEC in series [1] came out at 3 nM. In the series filed under Homo sapiens, the Ratio was 3.3.

For the compound `CCCCOc1cc2c([nH]c(=O)c(=O)n2Cc2ccc(CN3CCCC3)cc2)c(N)n1`, the MEC in series [1] stood at 3 nM. Moreover, in the series filed under Homo sapiens, the Ratio amounted to 3.

As for `CCCCOc1nc(N)c2c(n1)N(Cc1ccc(CCCN3CCCC3)nc1)CC(=O)N2`, the MEC in series [1] worked out at 3 nM. Also, the Ratio in the series filed under Homo sapiens was 30.

As for `CCCCOc1nc(N)c2c(n1)N(Cc1ccc(CN3CCCC3)cc1)C(C)C(=O)N2` (configuration not stated), the MEC in series [1] came to 10 nM. Further, the Ratio in the series filed under Homo sapiens is 30.

With `CCCN(C)C(=O)c1nc(N)c2c(n1)N(Cc1cccc(CN3CCCC3)c1)CC(=O)N2`, the MEC in series [1] amounted to 1000 nM. The Ratio in the series listed under Homo sapiens stood at 10.

As to `CCCN(C)C(=O)c1nc(N)c2[nH]c(=O)c(=O)n(Cc3cccc(CN4CCCC4)c3)c2n1`, the MEC in series [1] was determined as 1000 nM. The Ratio in the series listed under Homo sapiens was determined as 10.

As for `CCCCOc1nc(N)c2c(n1)N1Cc3cccc(CN4CCCC4)c3CC1C(=O)N2` (configuration not stated), the MEC in series [1] is 300 nM. In the series listed under Homo sapiens, the Ratio stood at 10.

On to `CCCCSc1nc(N)c2c(n1)N(Cc1cccc(CN3CCCC3)c1)CC(=O)N2`, for which the MEC in series [1] was 100 nM. The Ratio in the series filed under Homo sapiens was 30.

As to `CCCCOc1nc(N)c2c(n1)NC(Cc1cccc(CN3CCCC3)c1)C(=O)N2` (configuration not stated), in series [1], the MEC was more than 10000 nM.

As to `CCCCOc1nc(N)c2c(n1)N(Cc1ccc3c(c1)CCN(C(C)C)C3)CC(=O)N2`, the MEC in series [1] came to 3 nM. In addition, the Ratio in the series filed under Homo sapiens was 10.

With `CCCCCc1nc(N)c2c(n1)N(Cc1cccc(CN3CCCC3)c1)CC(=O)N2`, in series [1], the MEC came to 320 nM. Further, the Ratio in the series listed under Homo sapiens was 30.

On to `Nc1nc(OCC2CCCCC2)nc2c1NC(=O)CN2Cc1cccc(CN2CCCC2)c1`, for which the MEC in series [1] worked out at 3000 nM. Moreover, the Ratio in the series filed under Homo sapiens is 3.3.

Consider `CCCCOc1cc2c([nH]c(=O)c(=O)n2Cc2cccc(CN3CCCC3)c2)c(N)n1`, for which the MEC in series [1] turned out to be 30 nM. Moreover, the Ratio in the series filed under Homo sapiens stood at 10.

With `CCCCOc1nc(N)c2c(n1)N(Cc1cccc(CN3CCCC3)c1)CCC(=O)N2`, the MEC in series [1] was more than 10000 nM.

For `CC(C)COc1nc(N)c2c(n1)N(Cc1cccc(CN3CCCC3)c1)CC(=O)N2`, the MEC in series [1] amounted to 10000 nM. Besides, the Ratio in the series listed under Homo sapiens stood at 0.

Consider `Nc1nc(OCc2ccccc2)nc2c1NC(=O)CN2Cc1cccc(CN2CCCC2)c1`, for which the MEC in series [1] amounted to 3000 nM. In addition, the Ratio in the series listed under Homo sapiens came out at 3.3.

`CCCCOc1nc(N)c2c(n1)N(Cc1ccc(-c3cccc(CN4CCCC4)c3)cc1)CC(=O)N2`: the MEC in series [1] turned out to be 3 nM. Moreover, the Ratio in the series listed under Homo sapiens was 10.

Turning to `CCCCOc1nc(N)c2[nH]c(=O)c(=O)n(Cc3cccc(CN4CCCC4)c3)c2n1`, the MEC in series [1] is 3 nM. For the same compound, the Ratio in the series listed under Homo sapiens turned out to be 33.

For `CCCCOc1nc(N)c2c(n1)N(Cc1cccc(CN3CCCC3)c1)C1(CC1)C(=O)N2`, the MEC in series [1] was determined as 1000 nM. Besides, in the series listed under Homo sapiens, the Ratio amounted to 3.

Consider `CCCCOc1nc(N)c2c(n1)N(Cc1ccccc1CN1CCCC1)CC(=O)N2`, for which the MEC in series [1] amounted to 100 nM. Further, the Ratio in the series filed under Homo sapiens was 100.

`CCCCOc1cc2c([nH]c(=O)c(=O)n2Cc2ccc(-c3ccc(CN4CCCC4)cc3)cc2)c(N)n1`: the MEC in series [1] was 10 nM. In addition, in the series filed under Homo sapiens, the Ratio is 3.

Consider `CCCCOc1nc(N)c2c(n1)N(C)C(Cc1ccc(CN3CCCC3)cc1)C(=O)N2` (configuration not stated), for which, in series [1], the MEC amounted to 1000 nM. Besides, the Ratio in the series listed under Homo sapiens stood at 10.

For `CCCCOc1nc(N)c2c(n1)N(Cc1ccccc1)CC(=O)N2`, the Ratio in the series filed under Homo sapiens was 0.3.

`CCCCOc1nc(N)c2c(n1)N(Cc1cccc(CN3CCCC3)c1)C(C)C(=O)N2` (configuration not stated): the MEC in series [1] is 300 nM. For the same compound, the Ratio in the series listed under Homo sapiens is 30.

`Nc1nc(OCCC2CC2)nc2c1NC(=O)CN2Cc1cccc(CN2CCCC2)c1`: the MEC in series [1] came out at 30 nM. Also, the Ratio in the series listed under Homo sapiens was determined as 10.

For `CCCCNc1nc(N)c2[nH]c(=O)c(=O)n(Cc3cccc(CN4CCCC4)c3)c2n1`, the MEC in series [1] turned out to be 3 nM. Further, in the series listed under Homo sapiens, the Ratio stood at 30.

Take `CCCCOc1nc(N)c2[nH]c(=O)c(=O)n(Cc3ccc(CN4CCCC4)cc3)c2n1`: the MEC in series [1] is 0.32 nM. Also, in the series listed under Homo sapiens, the Ratio is 10.

As for `COCCOc1nc(N)c2c(n1)N(Cc1cccc(CN3CCCC3)c1)CC(=O)N2`, in series [1], the MEC is 10 nM. In series [2], this compound came in with a logD of 1. For the same compound, the Ratio in the series listed under Homo sapiens turned out to be 1000.

For `COCCOc1nc(N)c2[nH]c(=O)c(=O)n(Cc3cccc(CN4CCCC4)c3)c2n1`, the MEC in series [1] came to 100 nM. Further, in the series filed under Homo sapiens, the Ratio amounted to 3.

Regarding `CCCCOc1nc(N)c2c(n1)N(Cc1cccc(CN3CCCCC3)c1)CC(=O)N2`, the MEC in series [1] amounted to 30 nM. Also, in the series filed under Homo sapiens, the Ratio turned out to be 3.3.

Turning to `CCCCOc1nc(N)c2[nH]c(=O)n(Cc3cccc(CN4CCCC4)c3)c2n1`, the MEC in series [1] turned out to be 0.03 nM.

For `CCCCOc1cc2c([nH]c(=O)c(=O)n2Cc2ccc(-c3cccc(CN4CCCC4)c3)cc2)c(N)n1`, the MEC in series [1] is 30 nM. Further, the Ratio in the series filed under Homo sapiens is 3.

On to `CCC(CC)COc1nc(N)c2c(n1)N(Cc1cccc(CN3CCCC3)c1)CC(=O)N2`, for which, in series [1], the MEC is 10 nM. The Ratio in the series filed under Homo sapiens stood at 30.

`CCCCOc1cc2c(c(N)n1)NC(=O)CN2Cc1ccc(CN2CCCC2)cc1`: the MEC in series [1] worked out at 30 nM. Besides, in the series listed under Homo sapiens, the Ratio is 10.

As for `CCCCNc1nc(N)c2c(n1)N(Cc1cccc(CN3CCCC3)c1)CC(=O)N2`, the MEC in series [1] is 10 nM. Besides, the Ratio in the series listed under Homo sapiens was 1000.

As for `Nc1nc(OCC2CCOCC2)nc2c1NC(=O)CN2Cc1cccc(CN2CCCC2)c1`, the MEC in series [1] amounted to 10 nM. In addition, in the series filed under Homo sapiens, the Ratio was 100.

Usually logD stands for the decadic logarithm of the distribution of all forms, ionised or not, between an organic phase and buffer at a given pH. A higher logD goes with a more lipophilic compound.
